Test results reported in the RNAGym collection of RNA variant scans (doi:10.1126/science.aae0568).
This sample holds only a part of the variants without activity.

B1: tRNA (parent)
chain: GUUCCGUUGGCGUAAUGGUAACGCGUCUCCCUCCUAAGGAGAAGACUGCGGGUUCGAGUCCCGUACGGAACG

Variants of: B1
Assay: yeast fitness relative to wild type (ratio to wild type); higher = fitter; tRNA-Arg(CCU), competitive growth, 37 C, YPD
In short: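 Changes in genotype frequencies gave Darwinian fitness relative to wild type. Frequencies were read by 100-nucleotide paired-end sequencing of gene amplicons before and after pooled Saccharomyces cerevisiae strains, carrying tRNA-Arg(CCU) gene variants at the native locus, were competed in YPD at 37°C for 24 hours in six replicates. A genotype was kept only with ≥ 100 starting reads, and estimates < 0.5 were set to 0.5.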

Row | Variant | yeast fitness
1 | C4U C34G U35A A42U | ≤ 0.5
2 | C4G G9A C27U C46G G48A C62G G68C | ≤ 0.5
3 | C4U A15C A65U A69U | ≤ 0.5
4 | C4U C22A A40C C55G A57C A69U | ≤ 0.5
5 | C4U A20U C22G | 0.54
6 | C4G G38A G67A | ≤ 0.5
7 | C4U A57U C61U | 0.605
8 | C4G U7G C55G | ≤ 0.5
9 | C4U A65G | 0.877
10 | C4U A65C | 0.873
11 | C4U A37C G63A | 0.593
12 | C4G C29U A36C A40U C55G | ≤ 0.5
13 | C4U C11U A15G C34U U54C C55U | 0.501
14 | C4G C61A G67A | 0.553
15 | C4G C31U | 1.12
16 | C4U C11G C22G C62U | ≤ 0.5
17 | C4G U7C C27A C66A A70U | ≤ 0.5
18 | C4G U7C C33G G52A | 0.652
19 | C4G G25A G51A | ≤ 0.5
20 | C4G G10C C34U C46G | ≤ 0.5
21 | C4U A36U A45C C61G A70C | 0.852
22 | C4U A40G A43U C55G | 0.584
23 | C4G C31A A42C | ≤ 0.5
24 | C4U C31G A45C C49A | ≤ 0.5

Row | Variant | yeast fitness
25 | C4U A36U G41C C55U U64C | 0.587
26 | C4U C29U G48A | 0.662
27 | C4U G9A C22G A42U G56A | ≤ 0.5
28 | C4G U7G C31U | 0.56
29 | C4G U8C | 0.89
30 | C4U G6A C34A A70C | ≤ 0.5
31 | C4U A36U A40C | 0.64
32 | C4G C30G G38A A42U | ≤ 0.5
33 | C4U A42C A43C C49U A70C | ≤ 0.5
34 | C4G C31G G38U | ≤ 0.5
35 | C4G G23C C55U A70U | ≤ 0.5
36 | C4G G12C U35A C49G C66U | 0.658
37 | C4G C34U C49A U54C A69U | ≤ 0.5
38 | C4U C11U C30G G68C | 0.593
39 | C4G G9A G39A G63A | ≤ 0.5
40 | C4G C31A C33G G51C G52A C60G | ≤ 0.5
41 | C4U C46G | 0.981
42 | C4U C5G C66U | 0.564
43 | C4U A36U A40C A65C | ≤ 0.5
44 | C4U C5G C29G C31G A37C C66A | 0.66
45 | C4U G10A A43U C55G G56A | ≤ 0.5
46 | C4G C27U G58C | 0.71
47 | C4U C33U G50C | ≤ 0.5
48 | C4G U7C C22U C27A U59G | ≤ 0.5

Row | Variant | yeast fitness
49 | C4G G58C C66U | 0.73
50 | C4U G9A | 0.927
51 | C4U G9C | 0.688
52 | C4G G18A A21G G25A G51C | ≤ 0.5
53 | C4U C46G G63C C66A | ≤ 0.5
54 | C4U C24A A57G G68C | ≤ 0.5
55 | C4U A21G A70U | 0.78
56 | C4U C24A U59G C62U A70G | ≤ 0.5
57 | C4G G18A C66U | 0.524
58 | C4G G25A C66A | ≤ 0.5
59 | C4U A14G A36C C46G C62U | ≤ 0.5
60 | C4U C24G U26A U28G U32A | ≤ 0.5
61 | C4U C24U C27A C60G G67C | ≤ 0.5
62 | C4G U8G C27G | 0.567
63 | C4U A21G C46A C62U | 0.691
64 | C4U G6A U8G C31U G63A | ≤ 0.5
65 | C4U C5G C29G C31G A37C U54A | ≤ 0.5
66 | C4G G10C C27G A37G G39A | ≤ 0.5
67 | C4U A14G | 0.856
68 | C4G G12U A14C C49U | ≤ 0.5
69 | C4G C29A C33G A45C | 0.588
70 | C4U A14U G50C G51C G56A | ≤ 0.5
71 | C4U A14C C22U C34U | ≤ 0.5
72 | C4G U7C C27A A70U | ≤ 0.5

Row | Variant | yeast fitness
73 | C4G U7A C22U | ≤ 0.5
74 | C4U C22G G67U | 0.638
75 | C4G G6C A43U G48A C66G | 0.512
76 | C4G G17A C22A G38A | 0.638
77 | C4G U16C C31U A42G | ≤ 0.5
78 | C4G G23C | 0.587
79 | C4G C49U U59C | 0.576
80 | C4U A43G | 1
81 | C4U A37U A43U | ≤ 0.5
82 | C4G C49U C62U | 0.653
83 | C4U C27A C31U A43U | 0.57
84 | C4G G51C U64A | ≤ 0.5
85 | C4G G17A G58C C60U A69U | ≤ 0.5
86 | C4G C30A A42U C55U C66A | ≤ 0.5
87 | C4G U19C C29A C33G A45C | ≤ 0.5
88 | C4U G10A A14U C46U | ≤ 0.5
89 | C4G U35G A42C C66U | ≤ 0.5
90 | C4U C11U C33U C62A | ≤ 0.5
91 | C4G G41U C61A C66U | ≤ 0.5
92 | C4G G38C | 0.763
93 | C4G G38A | 0.692
94 | C4U C49A | 0.787
95 | C4U C49U | 0.989
96 | C4U C11U C24A U47G | 0.557

Row | Variant | yeast fitness
97 | C4G G56A C66G | ≤ 0.5
98 | C4U C27U G39C U47A | ≤ 0.5
99 | C4G G17A C55U A70G | ≤ 0.5
100 | C4U C5G A37C | ≤ 0.5
101 | C4U G6A C29G G41A C60A | ≤ 0.5
102 | C4G U13G U16A | ≤ 0.5
103 | C4G U13G U16C | 0.566
104 | C4G U8G C24A C31G G50A | 0.594
105 | C4G C61A C62U A65U A69C | ≤ 0.5
106 | C4U C22A A40C | ≤ 0.5
107 | C4G G9A C22U C46G G56C | ≤ 0.5
108 | C4U C24A U26A | ≤ 0.5
109 | C4U A45G | 0.856
110 | C4U A45C | 0.939
111 | C4G U16C A36U | ≤ 0.5
112 | C4U A40G | 0.997
113 | C4G G12C C46U | ≤ 0.5
114 | C4G C29G A37G | 0.598
115 | C4U A45C G51A | 0.501
116 | C4U C11U U26G U28C A37G G41A C49G | ≤ 0.5
117 | C4U G9A C24G A37C A57U | 0.543
118 | C4G C24U C33G A65U C66U A69C | 0.584
119 | C4G U28G | 0.696
120 | C4G G17A G63A C66U | ≤ 0.5

Row | Variant | yeast fitness
121 | C4U G9A C49U G50A | 0.644
122 | C4U C30A G50U | 0.715
123 | C4G G6C G25A C29A C31A C33G G41C | ≤ 0.5
124 | C4U C11U G67A A69C | ≤ 0.5
125 | C4U C30A C61U | 0.812
126 | C4U A42G U47C G58A | ≤ 0.5
127 | C4G C31A C61U | ≤ 0.5
128 | C4G G56A | 0.927
129 | C4U A37U A70U | 0.676
130 | C4G G12A C24U A70C | ≤ 0.5
131 | C4U A20G C61A | 0.512
132 | C4U G6A C46G | 0.623
133 | C4G G12C | 0.676
134 | C4U A15G C22U G44C | ≤ 0.5
135 | C4U C29A | 0.691
136 | C4G C30G G50U | ≤ 0.5
137 | C4G G68C | 0.971
138 | C4G G68U | 0.865
139 | C4G C60G | 0.615
140 | C4U C27U U54A | ≤ 0.5
141 | C4G C30A G50U C66U | ≤ 0.5
142 | C4U A20G A45U C49U C61U C62G A69C | ≤ 0.5
143 | C4U G9C A69C | 0.594
144 | C4U A36C C61A | 0.705

Row | Variant | yeast fitness
145 | C4U C24A A69U | 0.601
146 | C4G G12U A14C C49G A57U C61G | ≤ 0.5
147 | C4U A21G C46A U54C | 0.791
148 | C4U C11G G51A U59A C62G | ≤ 0.5
149 | C4G U8C A37U A42C C66G | ≤ 0.5
150 | C4U C24U A36C C61G | ≤ 0.5
151 | C4G U26A U47G U54C | ≤ 0.5
152 | C4U A43G G68C | 0.553
153 | C4U C22U A42C | ≤ 0.5
154 | C4G G41A | 0.768
155 | C4G G17A G41C G58A | ≤ 0.5
156 | C4G G39C A45G A57C A65U C66U | 0.796
157 | C4G C31A C33G G51C C60G | ≤ 0.5
158 | C4U C30G A36U C55U | ≤ 0.5
159 | C4U C5G C11U C29U U32A C33U G67U A70G | ≤ 0.5
160 | C4U A36G G39A | 0.679
161 | C4G U8C C31G C33G G58C C60U A70C | ≤ 0.5
162 | C4U A15C C30G C49U A69C A70G | ≤ 0.5
163 | C4G U7G G12C A20U A70U | ≤ 0.5
164 | C4U G9C C29G C34G C60G | ≤ 0.5
165 | C4U C30A G63A | 0.828
166 | C4U C34G G41C G56C G58A G63C A65U | ≤ 0.5
167 | C4G U26A A57G | ≤ 0.5
